A selection: hits, their analogues and other compounds. The true share with any hit is near 2.3%.
STAT3 blocker: reduces IL-6 driven STAT3 reporter signal. 0.89% of 190,000 active. inhibition, % at 5.5 µM. AID 862. U3A cells, IL-6 STAT3-luciferase reporter, luminescence; host cell line lacks STAT1;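 active means inhibition above the mean inhibition across all screened compounds plus 3 SD, cut at about 44% in these data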;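 further: 0% = DMSO only wells and 100% = 100 µM nifuroxazide control wells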
STAT1 blocker: reduces IFN-gamma driven STAT1 reporter signal. NIH 3T3 STAT1-luciferase reporter, luminescence. 0.35% of 200,000 active. inhibition, % at 5.5 µM;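 active means inhibition above a set limit, the mean inhibition across all tested compounds plus 3 SD, cut at about 34% in these data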;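 further: 0% = IFN-gamma with DMSO and 100% = IFN-gamma with 300 µM nifuroxazide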
STAT3 activator: increases IL-6 driven STAT3 reporter signal; U3A cells, IL-6 STAT3-luciferase reporter, luminescence; 100% = signal with IL-6 EC80 alone; activation (% of control), % at 5.6 µM; 0.91% of 190,000 active; AID 871;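 active means activation above the screen-wide mean of compound activation plus 3 SD, cut at about 130% in these data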;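 further: 0% = background luminescence of wells with medium and substrate only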
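Material: human U3A cells carrying STAT3-luciferase construct. Measured by: reporter luminescence signal. Timing: compound 1 h, then IL-6 6 h at 37 °C.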
HSP90 inh: inhibitors of HSP90 luciferase refolding in rabbit reticulocyte lysate | inhibition, % at 5.6 µM | 0.91% of 290,000 active | luciferase refolding luminescence, 3 h;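 active means inhibition above the screen-wide mean plus 3 SD, computed separately per campaign, cut at about 16% in these data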;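 further: 0% = DMSO wells and 100% = 60 µM geldanamycin wells; inhibitors lower the luminescence because luciferase stays unfolded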
TRAIL sens C8: caspase-8 TRAIL sensitization; inhibition (viability loss, TRAIL sensitization), % at 10 µM; 1% of 360,000 active; AID 624354; NB7+C8 cells + TRAIL, ATPlite viability luminescence;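 active means compounds causing at least 50% loss of cell viability in the single-dose screen, relative to plate controls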
PPC-1+TRAIL kill: PPC-1 cancer cell killing with TRAIL present. PPC-1 cells + TRAIL, ATPLite viability luminescence. cell killing (% activity), % at 4 µM or 5 µM. 0.41% of 220,000 active. AID 1443;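 active means cell killing above 50% in the first pass at 4 µM, then a duplicate retest at 5 µM averaging 50% or more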;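 further: plate controls were cells with TRAIL plus DMSO for no effect and medium-only wells lacking cells for full effect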
Numbers without * were called inactive; . = no result shown.

SMILES	STAT3 blocker	STAT1 blocker	STAT3 activator	HSP90 inh	TRAIL sens C8	PPC-1+TRAIL kill
COC(=O)c1c(NC(=O)COC(=O)c2ccccn2)sc(C)c1C	.	.	.	.	13	.
CN(c1cccc(NC(=O)c2ccc(Cl)c(S(=O)(=O)Nc3ccccc3)c2)c1)S(C)(=O)=O	20	45*	89	3	0	24
COc1ccc(NC(=O)c2cc(-c3cccnc3)nc3ccc(C)cc23)cc1OC	6	-6	95	-3	11	3
Cc1nn(-c2ccccc2)c(C)c1/C=N/NC(=O)c1cc(C23CC4CC(CC(C4)C2)C3)[nH]n1	10	6	99	4	64*	14
CN(C)/C=C1\C(=O)Nc2ccccc21	-32	6	135*	-1	-2	16
CC1(C)C2CCC(C2)C1(C)NC(=O)CN1CCCC1 (stereo not given)	.	.	.	-1	6	.
CN=C(c1ccco1)n1c(=S)nc(-c2ccco2)n(C)c1=S	-36	-3	135*	-1	-1	-5
Cn1cccc1Cc1nnc(SCC(=O)N2CCc3ccccc32)n1CCc1ccccc1	-29	6	124	22*	15	-1
Cc1csc(NC(=O)c2ccccc2)n1	.	.	.	3	27	.
Cc1ccc(N2C(=O)N(CC(=O)Nc3ccc(C)c(C)c3[N+](=O)[O-])C(=O)C2C)cc1 (stereo not given)	-3	1	104	4	5	11
Cc1cc(C)c(NS(=O)(=O)c2ccccc2)c(C)c1	.	.	.	.	-8	.
COc1ccc(N(CC(=O)NCCSC2CCCCC2)S(=O)(=O)c2ccccc2)c(OC)c1	.	.	.	3	19	.
Cc1cc(-c2nc3cc(F)ccc3s2)ccc1N	.	.	.	.	73*	.
CN(C)c1ccc(CNc2nc3ccccc3n2C)cc1	.	.	.	.	16	.
COc1ccc(/C=C2/CCc3ccccc3C2=O)cc1OC	16	2	89	-5	15	2
Cc1nn(-c2ccccc2)c(C)c1/C=N/NC(=O)c1cc(-c2ccc(Br)s2)[nH]n1	14	-3	94	-4	41	-12
C#CCOCCOCCOCCNc1nc(N2CCN(C(=O)CCCCCCCCCCNC(=O)Cn3cc(C[C@@H](C)O)nn3)CC2)nc(N2CCN(C(=O)CCCCCCCCCCNC(=O)[C@@H]([C@H](C)CC)n3cc(CCCCCN)nn3)CC2)n1	.	.	.	.	93*	.
COc1ccc2nc(C)cc(N/N=C/c3ccccc3)c2c1	.	.	.	.	53*	.
CC(=O)NC(Cc1ccc(C)cc1)C(=O)NC1CCN(C(=O)c2cnccn2)CC1 (stereo not given)	2	4	101	-1	-4	11
COc1ccc2cc1Oc1ccc(cc1)C[C@H]1c3c(cc(OC)c4c3Oc3c(ccc5c3[C@H](C2)N(C)CC5)O4)CCN1C	.	.	.	.	88*	.
CCOC(=O)c1sc2nc(-c3ccccc3)ccc2c1N	9	-75	91	-7	77*	58*
CCN(CC)CCn1c(NC(=O)c2ccc(Cl)cc2)nc2ccccc21	-42	-16	136*	-3	32	-22
COc1ccccc1NC(=O)C1CCN(c2ncccn2)CC1	8	-3	94	-4	-4	2
CCOc1ncccc1C(=O)OCc1ccc(C(=O)OC)cc1	-35	-33	137*	-1	3	12
C=CCSc1nc(N)c(C#N)c(-c2ccccc2)c1C#N	10	2	95	-2	10	2
SMILES	STAT3 blocker	STAT1 blocker	STAT3 activator	HSP90 inh	TRAIL sens C8	PPC-1+TRAIL kill
O=C(NCc1cccs1)C1CC1	5	2	104	0	-5	9
O=C(OCCC12CC3CC(CC(C3)C1)C2)c1ccc(NCc2cc(O)ccc2O)cc1	.	.	.	.	92*	.
COc1ccc(C=C2CCc3ccccc3C2=O)cc1	.	.	.	.	87*	.
COC(=O)c1c[nH]c2c1-c1cc(C(=O)OCc3ccccc3)n(S(=O)(=O)c3ccc(C)cc3)c1C(=O)C2=O	.	.	.	.	70*	.
COc1ccc(-c2nc3ccccc3c(=O)[nH]2)cc1	.	.	.	3	66*	.
CCC(C)NC(=O)C1CCN(S(=O)(=O)N2CCCC2)CC1 (stereo not given)	2	-7	102	-2	-5	-31
Cn1cccc1C(=O)N1CCN(c2cccc(C(F)(F)F)c2)CC1	16	7	89	-1	-4	16
Cc1cccc(N2C(=O)CN(Cc3cccs3)C2=S)c1	14	2	90	2	1	-7
O=C(N=Nc1c(O)[nH]c2ccc(Br)cc12)c1cc(-c2cccs2)nc2ccccc12	3	9	102	2	87*	16
CCN(CC)c1ccc(N=Cc2ccccc2[N+](=O)[O-])cc1	0	4	105	8	-3	57*
CCOc1ccc(S(=O)(=O)N2CCC(C(=O)OCc3cccc(OC)c3OC)CC2)cc1	.	.	.	.	17	.
O=c1cc(-c2ccc(O)c(O)c2)oc2ccc3ccccc3c12	.	.	.	.	74*	.
C=CCn1c(SCC(=O)Nc2cc(NC(C)=O)ccc2OC)nnc1-c1cccnc1	11	0	93	2	-2	9
O=C(Nc1cccc(C(=O)N2CCN(Cc3ccccc3)CC2)c1)c1ccccc1	7	12	97	1	0	22
COc1ccccc1NC(CC(=O)c1ccccc1)C(=O)OCC(=O)c1ccc(C)cc1 (stereo not given)	38	-28	66	2	65*	0
C=CCSc1ncc(-c2ccccc2)cn1	9	-40	94	-2	5	20
CN(C)CCNC(=O)c1cccc(-c2cc(NC=O)c3ncc(-c4cccc(C(F)(F)F)c4)n3c2)c1	.	.	.	.	79*	.
CCc1ccc(-n2nc3cc(C)c(N)cc3n2)cc1	.	.	.	6	66*	.
O=C(Nc1cc(C(F)(F)F)cc(C(F)(F)F)c1)Nc1cnn(-c2ccc([N+](=O)[O-])cc2)c1C(F)(F)F	.	.	.	4	47*	17
Cc1cc(C)cc(COc2ccc3c(C)c(CC(=O)O)c(=O)oc3c2C)c1	.	.	.	0	-8	.
Nc1ncnc2c1ncn2[C@@H]1O[C@H](CNCc2cccc(C#Cc3ccccc3)c2)[C@@H](O)[C@H]1O	.	.	.	.	0	.
CCOC(=O)/C=C1\CC(=O)Nc2cc(C)c(C)cc2N1	18	-5	87	0	-6	8
CC1=NC(=O)C(N=Nc2cccc3ccccc23)N1c1ccccc1 (stereo not given)	-68	4	159*	-1	.	.
Nc1nc(N)c2cc(CNc3ccc(Cl)c(Cl)c3)ccc2n1	.	.	.	.	95*	.
c1ccc(-c2cnc(-c3ccccn3)nn2)cc1	.	.	.	.	58*	.
SMILES	STAT3 blocker	STAT1 blocker	STAT3 activator	HSP90 inh	TRAIL sens C8	PPC-1+TRAIL kill
O=C(Nc1ccc(OCC(=O)N2CCOCC2)cc1)c1ccccc1F	.	.	.	1	61*	.
Nc1ccc(-c2nnn(Cc3ccccc3)n2)cc1	.	.	.	.	-1	.
N#Cc1nc(Cc2ccccc2)oc1NCCN1CCOCC1	1	0	102	2	-3	-21
C(=Cc1c[nH]c2ccccc12)c1nccc2ccccc12	.	.	.	.	73*	.
CCOc1ccccc1C(=O)Nc1nnc(CC)s1	2	-15	98	6	-3	-20
Nc1nc(=S)c2ncn(C3OC(CO)C(O)C3O)c2[nH]1 (stereo not given)	.	.	.	3	56*	-22
O=[N+]([O-])c1ccccc1C=NNc1ccccc1	.	.	.	.	-5	.

Assay outcomes (PubChem BioAssay)
